In data set [1] the test system is PC-12. Put plainly: Induction of neuritogenic activity in rat PC12 cells assessed as round cells without differention at 20 uM after 48 hrs by phase contrast microscope. It counts as functional. Put shortly: (§1)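 PC-12 cells (DSMZ) were primed 5 days in DMEM with 1% HS, 0.5% FBS and 50 ng/mL NGF, then put back in full-serum DMEM. Cells were dispersed through a 21-gauge needle, seeded at 1 × 10^5 cells/mL on collagen-coated wells and allowed 4 h. Compound at final 20 or 50 µM (0.2% MeOH or DMSO) for 48 h; NGF 50 ng/mL control. Phase-contrast scoring of 300 cells in three areas of two wells.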

For data set [2], the system named is PC-12. Description: Induction of neuritogenic activity in rat PC12 cells assessed as round cells without differention at 50 uM after 48 hrs by phase contrast microscope. It counts as functional. Put shortly:
as §1

Data set [3] deals with PC-12. Description: Cytotoxicity against rat PC12 cells at 0.1 to 50 uM after 4 hrs. It counts as cell-based. To be noted: pc-12, 2 days, in the assay text read “after 2 days” for “after 4 hrs”. Put shortly: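 MTT viability in PC-12 cells (DSMZ) in DMEM with 10% HS, 5% FBS and pen/strep; 5 × 10^4 cells/mL seeded, 1 h at 37 °C, then MeOH or DMSO stocks diluted in DMEM to 50, 20, 10, 1, 0.1 µM. Cells exposed 2 days at 37 °C, 5% CO2. MTT added for 4 h, SDS lysis overnight, OD 544 nm. Quadruplicate, mean ± SD; 0.2% MeOH/1% DMSO taken as 100% viability.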

Data set [4] deals with PC-12. Put plainly: Induction of neuritogenic activity in rat PC12 cells assessed as cells with length of one cell diameter at 20 uM after 48 hrs by phase contrast microscope. It counts as functional. In a few lines:
as §1

Data set [5] concerns PC-12. Description: Induction of neuritogenic activity in rat PC12 cells assessed as cells with length of one cell diameter at 50 uM after 48 hrs by phase contrast microscope. It counts as functional. In a few lines: as §1
The subject of data set [6] is PC-12. Put plainly: Induction of neuritogenic activity in rat PC12 cells assessed as cells with longer than one cell diameter at 50 uM after 48 hrs by phase contrast microscope. The class given is functional. Put shortly: as §1
The subject of data set [7] is PC-12. Description: Induction of neuritogenic activity in rat PC12 cells assessed as cells with flattened appearance at 20 uM after 48 hrs by phase contrast microscope. It counts as functional. Put shortly:
as §1

In data set [8] the test system is PC-12. Put plainly: Induction of neuritogenic activity in rat PC12 cells assessed as cells with flattened appearance at 50 uM after 48 hrs by phase contrast microscope. The class given is functional. In a few lines:
as §1

Turning to `CCC(C)/C=C(C)/C=C/C=C/C=C/C(=O)c1c(O)c(-c2ccc(O)cc2)c[nH]c1=O` (stereo not drawn) [FARINOSONE A], the Activity was 60% in data set [1]; 30% in data set [2]; “Non-toxic” in data set [3]; 40% in data set [4]; 60% in data set [5]; 10% in data set [6].

In the case of `CCC(C)/C=C(C)/C=C/C=C/C=C/C(=O)c1c(O)c(-c2ccc(O)cc2)cn(O)c1=O` (stereo not drawn) [FARINOSONE B], in data set [3], the Activity result was “Non-toxic”.

In the case of `CC(/C=C/C(=O)NC(CO)Cc1ccc(O)cc1)=C\C(C)CC(=O)O` (stereo not drawn) [FARINOSONE C], the Activity in data set [1] is listed as 47%; in data set [7], 53%; in data set [2], 27%; in data set [3], “Non-toxic”; in data set [8] it was 60%; in data set [5], 13%.

Source of the values: ChEMBL document CHEMBL1148946, “Farinosones A-C, neurotrophic alkaloidal metabolites from the entomogenous deuteromycete Paecilomyces farinosus” (J Nat Prod, 2004).
